Assays:
ERK phosphorylation = ERK phosphorylation in wild-type Sf9 cells; type: cell-based, Spodoptera frugiperda; settings: wild-type (non-transfected) Sf9 cells, data not shown
GPER [1] = molecular target: T1, GPER (Homo sapiens, UniProt Q99527); experiment: [3H] 2-ME competition binding in GPER-transduced Sf9 cell particulate fractions
[2] = test system: GPER‐transduced Sf9 cells; experiment: EdU incorporation proliferation assay in GPER-transduced Sf9 cells; type: cell-based; settings: Spodoptera frugiperda, read-out: Cell proliferation IC50
GPER [3] = molecular target: T1, GPER; experiment: Guanine nucleotide sensitivity of [3H] 2-ME high-affinity binding; settings: GppNHp 100 μM, 5 mM Mg++, n = 3
Outline: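 Sf9 particulate fraction expressing baculovirus-delivered GPER, incubated with [³H]2-ME (0.5–2 nM) with or without 100 μM GppNHp. Mg⁺⁺ was 5 mM to favour the high-affinity agonist state. Binding was in Tris-HCl pH 7.4 buffer with BSA, 120 min at 15°C. Reactions were stopped with ice-cold buffer, filtered and scintillation counted. Specific binding is total minus binding with 100 nM cold 2-ME added 12 min before radioligand.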

GPER [4] = molecular target: T1, GPER; experiment: Dissociation rate of [3H] 2-ME binding in GPER-transduced Sf9 cells; settings: corresponding to Koff
Outline: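 Particulate fraction (1000 × g then 20 000 × g spins) from Sf9 cells 48 h after human GPER baculovirus infection. Incubated with 2 nM [³H]2-ME for 120 min at 15°C, then diluted tenfold with ice-cold binding buffer (50 mM Tris-HCl pH 7.4). Bound radioactivity was sampled from 5 to 120 s by vacuum filtration through cellulose nitrate and scintillation counting. Nonspecific binding was taken with 100 nM unlabelled 2-ME. Mean ± SD, n = 4.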

T1 sequence (Q99527 whole entry, species assumed): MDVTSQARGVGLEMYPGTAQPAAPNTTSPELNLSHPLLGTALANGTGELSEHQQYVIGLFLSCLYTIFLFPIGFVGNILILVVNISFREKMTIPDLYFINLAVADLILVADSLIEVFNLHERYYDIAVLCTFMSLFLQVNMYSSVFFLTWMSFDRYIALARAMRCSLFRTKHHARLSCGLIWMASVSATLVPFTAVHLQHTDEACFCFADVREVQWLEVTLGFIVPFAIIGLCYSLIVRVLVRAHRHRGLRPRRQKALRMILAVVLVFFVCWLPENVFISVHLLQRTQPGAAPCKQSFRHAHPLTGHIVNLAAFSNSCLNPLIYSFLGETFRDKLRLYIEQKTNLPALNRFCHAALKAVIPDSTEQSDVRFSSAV

Molecule | Inhibition of ERK phosphorylation in wild-type Sf9 cells (ERK phosphorylation) | Ki (GPER [1]) | IC50 [2] | also measured
CC(=O)c1ccc2c(c1)[C@@H]1C=CC[C@@H]1[C@H](c1cc3c(cc1Br)OCO3)N2 (relative stereo) [G1, 1‐[(3aS,4R,9bR‐rel)‐4‐(6‐bromo‐1,3‐benzodioxol‐5‐yl)‐3a,4,5,9b‐tetrahydro‐[^3H]‐cyclopenta[c]quinolin‐8‐yl]‐ethanone] | did not inhibit | – | – | –
COc1cc2c(cc1O)CC[C@@H]1[C@@H]2CC[C@]2(C)[C@@H](O)CC[C@@H]12 [2‐ME, 2‐Methoxyestradiol] | did not inhibit | 1500 pM | 26 pM | –
C[C@]12CCC(=O)C=C1CC[C@@H]1[C@@H]2[C@@H](O)C[C@]2(C=O)[C@@H](C(=O)CO)CC[C@@H]12 [Aldosterone] | did not inhibit | 24000 pM | 104 pM | –
C[C@]12CC[C@@H]3c4ccc(O)cc4CC[C@H]3[C@@H]1CC[C@@H]2O [E2, Estradiol] | did not inhibit | – | – | –
Nc1nc2c(ncn2[C@@H]2O[C@H](COP(=O)(O)OP(=O)(O)NP(=O)(O)O)[C@@H](O)[C@H]2O)c(=O)[nH]1 [GppNHp] | – | – | – | Reduction of high-affinity [3H] 2-ME binding (GPER [3]; [3H] 2-ME 0.5 nM): 46 ± 23%; Reduction of high-affinity [3H] 2-ME binding (GPER [3]; [3H] 2-ME 1 nM): 19 ± 7%; Reduction of high-affinity [3H] 2-ME binding (GPER [3]; [3H] 2-ME 2 nM): 53 ± 24
[^3H] 2‐methoxyestradiol | – | – | – | Dissociation half-life (GPER [4]): 21 s

From article PMC9446082 (Pharmacology Research & Perspectives, 2022)
